Reference: publication PMC9476207 (ACS Omega, 2022)

Columns and labels:
[1] = tested on: UACC-257; assay: NCI-60 single-dose antiproliferative screen; type: cell-based; settings: Homo sapiens, UACC-257, 48 h, read-out: growth percent
Summary of the method: (§1)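 Cells grown in RPMI 1640 with 5% FBS and 2 mM L-glutamine, plated and held 24 h at 37 °C; time-zero plates TCA-fixed. DMSO stocks were diluted in gentamicin-containing medium to a final 10^-5 M, with a DMSO-only control. Exposure 48 h, 5% CO2. Adherent cells TCA-fixed 1 h at 4 °C, stained with 0.4% SRB, solubilised in 10 mM Trizma base, read at 515 nm. Growth percent derived from ODtzero, ODtest and ODctrl.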

[2] = tested on: HT29; assay: NCI-60 single-dose antiproliferative screen; type: cell-based; settings: Homo sapiens, HT-29, 48 h, read-out: growth percent
Summary of the method: (§2)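 NCI-60 protocol. Lines were grown in RPMI 1640 with 5% FBS and 2 mM L-glutamine, plated and incubated 24 h at 37 °C; time-zero plates were TCA-fixed. The test compound was dissolved in DMSO, diluted in medium with 50 μg/mL gentamicin and given once at a final 10^-5 M (DMSO control) for 48 h. Cells were fixed with cold TCA (1 h, 4 °C) and stained with 0.4% SRB in 1% acetic acid for 10 min. Dye was dissolved in 10 mM Trizma base and read at 515 nm. Growth percent was calculated from time-zero, test and control ODs.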

[3] = tested on: MDA-MB-435; assay: NCI-60 single-dose antiproliferative screen; type: cell-based; settings: Homo sapiens, MDA-MB-435, 48 h, read-out: growth percent
Summary of the method: as §2

[4] = tested on: SF-539; assay: NCI-60 single-dose antiproliferative screen; type: cell-based; settings: Homo sapiens, SF-539, 48 h, read-out: growth percent
Summary of the method: as §1

[5] = tested on: HS 578T; assay: NCI-60 single-dose antiproliferative screen; type: cell-based; settings: Homo sapiens, 48 h, read-out: growth percent
Summary of the method: as §2

[6] = tested on: U251; assay: NCI-60 single-dose antiproliferative screen; type: cell-based; settings: Homo sapiens, U-251, 48 h, read-out: growth percent
Summary of the method: as §1

[7] = tested on: UO-31; assay: NCI-60 single-dose antiproliferative screen; type: cell-based; settings: Homo sapiens, UO-31, 48 h, read-out: growth percent
Summary of the method: as §1

[8] = tested on: ACHN; assay: NCI-60 single-dose antiproliferative screen; type: cell-based; settings: Homo sapiens, 48 h, read-out: growth percent
Summary of the method: as §2

[9] = tested on: NCI-H460; assay: NCI-60 single-dose antiproliferative screen; type: cell-based; settings: Homo sapiens, NCI-H460, 48 h, read-out: growth percent
Summary of the method: as §2

[10] = tested on: COLO205; assay: NCI-60 single-dose antiproliferative screen; type: cell-based; settings: Homo sapiens, COLO 205, 48 h, read-out: growth percent
Summary of the method: as §2

[11] = tested on: MOLT-4; assay: NCI-60 single-dose antiproliferative screen; type: cell-based; settings: Homo sapiens, MOLT-4, 48 h, read-out: growth percent
Summary of the method: as §2

[12] = tested on: OVCAR-3; assay: NCI-60 single-dose antiproliferative screen; type: cell-based; settings: Homo sapiens, OVCAR-3, 48 h, read-out: growth percent
Summary of the method: as §2

[13] = tested on: T-47D; assay: NCI-60 single-dose antiproliferative screen; type: cell-based; settings: Homo sapiens, T47D, 48 h, read-out: growth percent
Summary of the method: as §1

[14] = tested on: SNB-19; assay: NCI-60 single-dose antiproliferative screen; type: cell-based; settings: Homo sapiens, SNB-19, 48 h, read-out: growth percent
Summary of the method: as §1

[15] = tested on: SNB-75; assay: NCI-60 single-dose antiproliferative screen; type: cell-based; settings: Homo sapiens, SNB-75, 48 h, read-out: growth percent
Summary of the method: as §1

[16] = tested on: UACC-62; assay: NCI-60 single-dose antiproliferative screen; type: cell-based; settings: Homo sapiens, UACC-62, 48 h, read-out: growth percent
Summary of the method: as §1

[17] = tested on: NCI-H226; assay: NCI-60 single-dose antiproliferative screen; type: cell-based; settings: Homo sapiens, NCI-H226, 48 h, read-out: growth percent
Summary of the method: as §2

[18] = tested on: HCT-15; assay: NCI-60 single-dose antiproliferative screen; type: cell-based; settings: Homo sapiens, HCT-15, 48 h, read-out: growth percent
Summary of the method: as §2

[19] = tested on: OVCAR-8; assay: NCI-60 single-dose antiproliferative screen; type: cell-based; settings: Homo sapiens, OVCAR-8, 48 h, read-out: growth percent
Summary of the method: as §2

[20] = tested on: NCI-H23; assay: NCI-60 single-dose antiproliferative screen; type: cell-based; settings: Homo sapiens, NCI-H23, 48 h, read-out: growth percent
Summary of the method: as §2

[21] = tested on: NCI-H460 cells; assay: Colony-forming ability; type: cell-based, human
[22] = tested on: NCI-H460 cells; assay: Wound healing assay; type: cell-based, human
[23] = tested on: HL-60(TB); assay: NCI-60 single-dose antiproliferative screen; type: cell-based; settings: Homo sapiens, HL-60, 48 h, read-out: growth percent
[24] = tested on: A498; assay: NCI-60 single-dose antiproliferative screen; type: cell-based; settings: Homo sapiens, A498, 48 h, read-out: growth percent
Summary of the method: as §2

| SMILES | activity at 10 µM [1] [%] | activity at 10 µM [2] [%] | activity at 10 µM [3] [%] | activity at 10 µM [4] [%] | activity at 10 µM [5] [%] | activity at 10 µM [6] [%] | activity at 10 µM [7] [%] | activity at 10 µM [8] [%] | activity at 10 µM [9] [%] | activity at 10 µM [10] [%] | activity at 10 µM [11] [%] | activity at 10 µM [12] [%] | activity at 10 µM [13] [%] | activity at 10 µM [14] [%] | activity at 10 µM [15] [%] | activity at 10 µM [16] [%] | activity at 10 µM [17] [%] | activity at 10 µM [18] [%] | activity at 10 µM [19] [%] | activity at 10 µM [20] [%] | also measured |
| --- | --- | --- | --- | --- | --- | --- | --- | --- | --- | --- | --- | --- | --- | --- | --- | --- | --- | --- | --- | --- | --- |
| COc1cc(CNC(=O)CCCC/C=C/C(C)C)ccc1OCc1cn(-c2cccc([N+](=O)[O-])c2)nn1 [14f, (E)-N-(3-Methoxy-4-((1-(3-nitrophenyl)-1H-1,2,3-triazol-4-yl)methoxy)benzyl)-8-methylnon-6-enamide] | 94.4 | 88.9 | 101 | 94.4 | 90.8 | 85.3 | 74.7 | 78.9 | 91.8 | 107 | 86.6 | 105 | 72.3 | 68.2 | 92 | 70 | 90.9 | 77.9 | 76.9 | 88 | – |
| COc1cc(CNC(=O)CCCC/C=C/C(C)C)ccc1OCc1cn(-c2ccc(F)cc2)nn1 [14h, (E)-N-(4-((1-(4-Fluorophenyl)-1H-1,2,3-triazol-4-yl)methoxy)-3-methoxybenzyl)-8-methylnon-6-enamide] | 90.2 | 106 | 98.8 | 92.2 | 77.7 | 83.9 | 86 | 81.2 | 75.7 | 120 | 82.6 | 96.4 | 73.8 | 81.3 | 83.5 | 71.9 | 74.2 | 89.6 | 71.5 | 81.4 | – |
| COc1cc(CNC(=O)CCCC/C=C/C(C)C)ccc1OCc1cn(-c2ccccc2F)nn1 [14i, (E)-N-(4-((1-(2-Fluorophenyl)-1H-1,2,3-triazol-4-yl)methoxy)-3-methoxybenzyl)-8-methylnon-6-enamide] | 95 | 107 | 101 | 105 | 87.7 | 93.1 | 77.1 | 83 | 104 | 116 | 90.9 | 97.5 | 83.1 | 84.8 | 88.1 | 76.2 | 81.3 | 96 | 94.5 | 95.3 | – |
| COc1cc(CNC(=O)CCCC/C=C/C(C)C)ccc1OCc1cn(-c2ccc(C#N)cc2)nn1 [14j, (E)-N-(4-((1-(4-Cyanophenyl)-1H-1,2,3-triazol-4-yl)methoxy)-3-methoxybenzyl)-8-methylnon-6-enamide] | 94.3 | 95.6 | 108 | 94.5 | 95 | 91.2 | 112 | – | 93 | 117 | 88.4 | 109 | 76.8 | 81.9 | 94.2 | 81.8 | 100 | 83.5 | 63.3 | 72.1 | colony-forming ability [21]: inhibited the colony-forming ability; migration capacity (wound healing) [22]: moderate wound healing |
| COc1cc(CNC(=O)CCCC/C=C/C(C)C)ccc1OCc1cn(-c2ccc(Br)cc2)nn1 [14k, (E)-N-(4-((1-(4-Bromophenyl)-1H-1,2,3-triazol-4-yl)methoxy)-3-methoxybenzyl)-8-methylnon-6-enamide] | 90.5 | 98.1 | 107 | 92.4 | 90.5 | 75.5 | 67.9 | 87.7 | 72.1 | 103 | 77.5 | 100 | 68.4 | 80.9 | 90.9 | 63 | 86.3 | 94 | 79.6 | 70.2 | – |
| COc1cc(CNC(=O)CCCC/C=C/C(C)C)ccc1OCc1cn(-c2ccc(C)cc2)nn1 [14n, (E)-N-(3-Methoxy-4-((1-(p-tolyl)-1H-1,2,3-triazol-4-yl)methoxy)benzyl)-8-methylnon-6-enamide] | 88.2 | 100 | 109 | 100 | 89.7 | 81.7 | 75.8 | 72 | 93.2 | 115 | 83.5 | 91.8 | 77.4 | 77.9 | 99.5 | 70.2 | 75.8 | 104 | 76.5 | 87.9 | – |
| COc1cc(CNC(=O)CCCC/C=C/C(C)C)ccc1OCc1cn(-c2ccc(C)c(C)c2)nn1 [14p, (E)-N-(4-((1-(3,4-Dimethylphenyl)-1H-1,2,3-triazol-4-yl)methoxy)-3-methoxybenzyl)-8-methylnon-6-enamide] | 81.9 | 97.8 | 104 | 105 | 90.7 | 88.3 | 75.7 | 68.5 | 86.5 | 106 | 78.5 | 100 | 73.2 | 95.8 | 91 | 75.1 | 86.9 | 71.2 | 83.3 | 74.9 | – |
| COc1cc(CNC(=O)C[C@H](C)CCC=C(C)C)ccc1OCc1cn(-c2ccc(Cl)cc2)nn1 [18b, (R)-N-(4-((1-(4-Chlorophenyl)-1H-1,2,3-triazol-4-yl)methoxy)-3-methoxybenzyl)-3,7-dimethyloct-6-enamide] | 85.5 | 79.6 | 84.9 | 67.7 | 71.4 | 57.7 | 62.5 | 44.8 | 65 | 91.1 | 71.7 | 82.3 | 52.5 | 78.6 | 41.6 | 65.7 | 63.8 | 65.3 | 49.1 | 64.9 | activity at 10 µM [23]: 87.8%; activity at 10 µM [24]: 98.9% |
